The list is not random: actives were taken first. Their share in the collection is about 3.4%.
Arr AP2 block: blocks beta-arrestin peptide binding to AP2 adaptin. inhibition, % at 10 µM. FITC-arrestin peptide / GST-AP2 beads, flow cytometry; AP2 beta2 appendage carries R879A mutation. hit rate 0.31% among 340,000;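 active means inhibition above a set limit, near 3 SD of compounds lacking own fluorescence, cut at about 54% in these data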
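Assay system: GST-AP2 R879A bound to glutathione beads, E. coli-expressed; Medium: PBS with 0.05% Tween 20 and 0.1% BSA; Also added: fluorescein-tagged arrestin peptide at 50 nM final; Timing: 12 min plus 1 h, RT; Measured by: flow cytometry, FL1 (488/535 nm); Evaluation: percent drop in bead-associated FITC signal.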
AHR activator: activators of human aryl hydrocarbon receptor; activation, % at 5 µM; AID 2796; AHR-responsive luciferase reporter cells, luminescence; hit rate 2.5% among 320,000; in the data active means activation above about 47%
APOBEC3G inh: APOBEC3G (human) deaminase inhibition. Q9HC16. recombinant A3G, ssDNA deamination FAM/TAMRA fluorescence. inhibition, % at 20 µM. hit rate 0.28% among 330,000. AID 493012;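 active means inhibition of at least 40% at 20 µM, with no more than 30% in the related APOBEC3A deaminase screen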
UCH37 inh: blocks the human deubiquitinase UCH37 | Q9Y5K5 | purified proteasome/UCH37, Ub-AMC cleavage fluorescence | inhibition, % (concentration not given with the values) | hit rate 0.33% among 330,000;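 active means mean inhibition over replicate wells above about 20%, limit read from the data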
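Signal – fluorescence, ex 355 nm, em 460 nm · System – Proteasome-bound UCH37 · Input – 0.15 nM proteasome as dispensed · Timing – 30 min preincubation with enzyme, 25 min cleavage at room temperature · Read-out basis – percent inhibition of cleavage signal versus uninhibited and no-proteasome wells · Medium – Tris-HCl pH 7.4 with ATP-MgCl2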
APOBEC3A inh: human APOBEC3A DNA deaminase inhibition. P31941. recombinant A3A, FAM/TAMRA ssDNA deamination fluorescence. inhibition, % at 20 µM. hit rate 0.41% among 330,000;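 active means at least 40% inhibition at 20 µM here, with at most 30% in a related deaminase screen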
PolyA inh: blocks polyadenylation in yeast reporter cells. S. cerevisiae SKY197-pL101 polyadenylation reporter, beta-gal luminescence; efflux-impaired pdr1/pdr3 knockout yeast; score 100 = 6 SD above DMSO. activity score, % at 12 µM. hit rate 0.02% among 300,000;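 active means lowest replicate activity score at least 50, where 100 means six control SD above control mean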;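 further: yeast exposed to compound for 9 h at 30 °C; higher score means more reporter readthrough which indicates perturbed polyadenylation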
AHR act cf: human AHR activation, confirmation | shares compounds with AHR activator | human cells, AHR-responsive luciferase reporter, luminescence | activation, % at 9 µM | hit rate 87% among 2,300; in the data active means activation above about 49%;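 further: HepG2 hepatoma cells carrying a DRE-driven firefly luciferase reporter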
PXR counter: counter-screen for AHR activators: human PXR activators; activation, % at 11.6 µM; shares compounds with AHR activator; cell-based PXR reporter, luciferase luminescence; hit rate 88% among 2,300; in the data active means activation above about 11%;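 further: human hepatoma DPX-2 cells expressing full-length human PXR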
Hits are given with their value; n = inactive; x = no result shown.

SMILES	Arr AP2 block	AHR activator	APOBEC3G inh	UCH37 inh	APOBEC3A inh	PolyA inh	AHR act cf	PXR counter
O=C(Nc1sc2c(c1C(=O)O)CCCCC2)c1ccco1	n	n	n	n	n	n	x	x
Nc1c(Cl)cc(C2=NCCn3c2c2ccccc2[n+]3[O-])cc1Cl	n	85	n	n	n	n	101	20
CCc1ccc(C(=O)NC(=S)Nc2ccc3c(c2)OCCO3)cc1	n	n	n	n	n	n	x	x
COC(=O)N/N=C/c1cn(Cc2ccccc2Cl)c2ccccc12	n	83.4	n	x	n	n	64.5	69.6
COc1cccc(NC(=O)/C=C/c2ccc([N+](=O)[O-])cc2)c1	n	88.2	n	n	n	n	91.0	24.8
COc1ccc(-n2nc3ccccc3n2)cc1	n	n	n	n	n	n	x	x
O=C(Nc1ccccc1)c1ccc(NCCN2C(=O)CCC2=O)c([N+](=O)[O-])c1	n	80.8	n	n	n	n	110.2	23.1
O=C(CCN1CCN(c2ccccc2)CC1)NN=Cc1ccc(O)c(O)c1O	x	x	x	n	x	x	x	x
CCOc1ccc(/C=N/n2cc(-c3ccccc3)[nH]c2=S)cc1	n	84.1	n	x	n	n	107.7	x
Nc1c(Cl)c(Cl)nc(C(=O)NN=Cc2ccco2)c1Cl	x	x	x	n	x	x	x	x
CCCc1cc(=O)n2[nH]c(-c3ccc(Br)cc3)cc2n1	n	104	n	n	n	n	110	47
Cc1ccc(C)c(C(=O)O/N=C(\N)c2ccc(Br)cc2)c1	n	95.0	n	n	n	n	117.7	15.1
Cn1ccsc1=NC(=O)c1ccc(OC(F)(F)F)cc1	n	98	n	n	n	n	109	24
Nc1nnc(-c2ccc(F)cc2)s1	n	n	n	n	n	n	x	x
O=C(Oc1ccc(C(=S)N2CCCCC2)cc1)c1ccccc1	n	n	n	n	n	n	x	x
COc1ccc2c(C=NNc3ccc(C(=O)O)cc3)c[nH]c2c1	x	x	x	n	x	x	x	x
CC(C)c1ccc(NC(=S)Nc2cccc3ccccc23)cc1	n	90	n	n	n	n	90	81
COc1cccc(-n2c(N)c(-c3nc4ccccc4[nH]3)sc2=S)c1	n	88.9	n	n	n	n	129.7	97.1
O=C(NN=Cc1coc2ccccc2c1=O)c1cc2ccccc2o1	x	x	x	n	x	x	x	x
O=C(NN=Cc1ccc(OCc2cnc(Cl)s2)cc1)c1ccncc1	x	x	x	n	x	x	x	x
N#Cc1nc(-c2ccccc2)oc1NCCCn1ccnc1	n	99	n	n	n	n	104	28
CC(C)NC(=O)COc1ccc(C=NNS(=O)(=O)c2ccccc2)cc1	x	x	x	n	x	x	x	x
c1ccc(C2=Nc3c(ccc4ccccc34)C(c3ccncc3)=NN2)cc1	n	80	n	n	n	x	110	46
CC(=O)Nc1cccc(OCC(=O)Nc2ccc(F)cc2)c1	n	84.5	n	n	n	n	75.5	x
COc1ccccc1NC(=O)c1nc[nH]c1C(=O)Nc1ccccc1OC	n	108.5	n	n	n	n	53.3	19.0
SMILES	Arr AP2 block	AHR activator	APOBEC3G inh	UCH37 inh	APOBEC3A inh	PolyA inh	AHR act cf	PXR counter
Cc1cccc(C(=O)O/N=C(\N)c2ccc(Br)cc2)c1	n	n	n	n	n	n	x	x
CCOc1ccc(NC(=O)CNC(=O)COc2ccccc2)cc1	n	120.6	n	n	n	n	n	11.0
CCOc1ccccc1Oc1cn[nH]c1-c1ccc(OCC(=O)NN)cc1O	n	106.8	n	n	n	n	67.8	14.9
CC(=O)Nc1ccc2c(c1)C(=O)c1ccccc1C2=O	n	152.2	n	n	n	n	120.9	34.9
CC(C)n1cnc2c(Nc3ccc(F)c(Cl)c3)nc(NCCO)nc21	n	92.5	n	n	n	n	69.0	135.0
C/C(=C\C(=S)Nc1ccccc1)Nc1cccc2ccccc12	n	94	n	n	n	n	n	17
O=C(Nc1ccccc1OC(=O)c1ccc(Cl)cc1)c1ccc(Cl)cc1	n	79.5	n	n	n	n	83.4	x
CC1=NN(C(N)=S)C(=O)C1N=Nc1cccc(Cl)c1 (stereo not drawn)	n	85.0	n	n	n	n	148.2	27.2
Cc1nc(C)c(C(=O)N/N=C/c2c[nH]c3ccccc23)s1	n	84	n	x	n	n	47	x
CCOc1cc2nc(-c3ccc(OC)c(OC)c3)nc(N3CC(C)OC(C)C3)c2cc1OC (stereo not drawn)	x	83	n	x	n	n	96	16
O=C(NN=Cc1ccccc1Cl)c1ccc(F)cc1	x	x	x	n	x	x	x	x
CNC(=S)Nc1cccc(-c2cnc3ccccc3n2)c1	n	118	n	n	n	n	100	19
CN(C)c1ccc(Nc2nc(-c3cccnc3)cs2)cc1	n	90	n	n	n	n	62	27
N/C(=N\OC(=O)c1cccc(Br)c1)c1ccccn1	n	98.8	n	n	n	n	95.5	n
COc1ccccc1C(=O)NN=Cc1c[nH]c2ccccc12	x	x	x	n	x	x	x	x
O=C1Nc2ccccc2C1=NN=Cc1cccc(O)c1	x	x	x	n	x	x	x	x
O=C(CNC(=O)c1ccc(Cl)cc1)OCc1nc2ccccc2s1	n	n	n	n	n	n	x	x
CCCCNc1c(-c2ccc(-c3cccc(Cl)c3)cc2)nc2ccc(Cl)cn12	n	79.5	n	n	n	x	n	14.0
COCc1cc(C)nc(SCc2ccccc2)c1C#N	n	n	n	n	n	n	x	x
Cc1ccccc1C(=O)O/N=C(\N)c1ccccc1	n	79.4	n	n	n	n	95.0	n
COc1cc2c(cc1/C=C/C(=O)O)OC(C)C2 (stereo not drawn)	n	n	n	n	n	n	x	x
Cc1cc2nc(C)n3c4ccccc4nc3n2n1	n	85	n	n	n	n	127	13
O=C(CSc1nnnn1Cc1ccccc1)Nc1ccc2c(c1)OCO2	n	102	n	n	n	n	85	94
CCCNC(=O)Cn1nc([N+](=O)[O-])c([N+](=O)[O-])c1C	n	n	n	n	n	n	x	x
O=C(NCCCn1ccnc1)c1cc(Cl)cc(Cl)c1	n	87.2	n	n	n	n	73.8	21.5
Cc1ccc(-c2cc(-c3ccccc3C)[nH]n2)c(O)c1	n	102	n	n	n	x	136	18
O=C(Cn1cncn1)NN=Cc1cccnc1	x	x	x	n	x	x	x	x
O=C(Nc1ccc(F)cc1)c1ccc2ncsc2c1	n	n	n	n	n	n	x	x
